About 220 (0.1%) of roughly 210,000 compounds were called active.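 How the source made its calls: active means signal enhancement of 30% or more; inactive means the rest.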 What follows is part of a selection rich in actives, with near analogues and random picks from the rest.
target: E3 ubiquitin-protein ligase Mdm2 (Homo sapiens) (UniProt Q00987); assay: increase of MDM2 autoubiquitination reporter luminescence – cell-based, 1536-well, MDM2 E3 ligase inhibitor project, primary screen (AID 1230); settings: cell-based MDM2 ubiquitination luciferase reporter, 2 h; at 5 µM; hits give high values; 0 = plate control, 100 = twice control, blank-subtracted;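 further: luminescence tracks abundance of the self-degrading MDM2-luciferase fusion protein; higher signal means inhibition of MDM2 E3 ligase activity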
Outline: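 Buffer or medium: Cells held in DMEM | Assay system: Stable mammalian line carrying autodegrading MDM2–luciferase fusion reporter | Quantity: 2000 cells/well | Times: 4 h settle plus 2 h compound, 37 °C | Doses: One concentration, 5 µM, with 0.2% DMSO | Technique: Luminescence with SteadyLite reagent, 15 min at room temperature | Benchmarks: Plate controls and plate blanks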

Sequence of E3 ubiquitin-protein ligase Mdm2 (Homo sapiens) (Q00987 whole entry, looked up, the tested form may be a part): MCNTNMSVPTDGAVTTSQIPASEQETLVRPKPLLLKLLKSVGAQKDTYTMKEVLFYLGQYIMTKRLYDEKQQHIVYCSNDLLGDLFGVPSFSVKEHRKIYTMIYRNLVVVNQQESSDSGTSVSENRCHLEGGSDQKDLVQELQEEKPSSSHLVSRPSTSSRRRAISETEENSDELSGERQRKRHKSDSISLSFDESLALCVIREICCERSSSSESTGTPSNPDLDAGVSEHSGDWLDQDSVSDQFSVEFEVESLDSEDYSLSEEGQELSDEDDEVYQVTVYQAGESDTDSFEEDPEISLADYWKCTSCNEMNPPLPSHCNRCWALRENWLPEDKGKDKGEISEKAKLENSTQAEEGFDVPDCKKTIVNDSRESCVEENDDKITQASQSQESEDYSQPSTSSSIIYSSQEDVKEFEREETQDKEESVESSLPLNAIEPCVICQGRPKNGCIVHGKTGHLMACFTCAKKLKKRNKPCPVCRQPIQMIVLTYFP

Row | SMILES | signal enhancement
1 | O=C(CCC(=O)OCc1ccc(Cl)cc1)Nc1ccccc1 | -8.79% (inactive)
2 | COC(=O)C1=C(N)Oc2cc(C)[nH]c(=O)c2C1c1ccc(Cl)cc1 (stereo not given) | -10.2% (inactive)
3 | CCC/C(C)=N\Nc1nc2c(c(=O)n(C)c(=O)n2C)n1C | -9.83% (inactive)
4 | CCCCNC(=O)OCCSCCS(=O)(=O)c1ccc(Cl)cc1 | -11.5% (inactive)
5 | N#CCC(=O)N/N=C/c1cn(Cc2ccc3ccccc3c2)c2ccccc12 | -6.67% (inactive)
6 | Cc1ccc2c(C)c(C(=O)N3CCC(N4CCC(C(=O)NC5CC5)CC4)CC3)oc2c1 | -9.89% (inactive)
7 | CCc1cc2c(=O)c(-c3ccc(F)cc3)c(C(F)(F)F)oc2cc1OCC(=O)O | -6.75% (inactive)
8 | Cn1cccc1/C=N/NC(=O)CNc1cccc2ccccc12 | -9.96% (inactive)
9 | Cc1ccc2c(c1)nnc1nnc(SCC(=O)O)n12 | 0.72% (inactive)
10 | CCOC(=O)Cn1nnnc1C | 38.2% (active)
11 | O=S(=O)(c1ccccc1)N1CN(Cc2ccc(F)cc2)c2nc3ccccc3nc21 | -0.23% (inactive)
12 | CCO[C@@H]1OC(C(=O)NC2CC2)=C[C@H](C)[C@H]1CCCO | -12.6% (inactive)
13 | CCNc1nc(NCC)nc(N/N=C/c2ccc(O)c(OC)c2)n1 | -10% (inactive)
14 | Cc1nc(SCc2ccc(F)cc2)c([N+](=O)[O-])[nH]1 | 30.6% (active)
15 | Cn1c(CSCC(=O)Nc2ccccc2)nnc1SCc1ccccc1 | -7.31% (inactive)
16 | Cc1noc(C)c1COC(=O)COc1ccc(-c2ccccc2)cc1 | -6.72% (inactive)
17 | CC(=O)N(OCc1ccc(OC(C)C)c(Cl)c1)C(C)=O | -12.5% (inactive)
18 | CC(C)(C)CN1C(=O)C(=O)NC[C@H]1Cc1cccc2ccccc12 | -5.59% (inactive)
19 | CCOc1ccc(C2NC(=S)NC3=C2CCc2ccccc23)cc1 (stereo not given) | -16.9% (inactive)
20 | NC1=NC[C@@H](Cc2ccc(O)cc2)N1CC1CCCCC1 | 7.84% (inactive)

Row | SMILES | signal enhancement
21 | S=C(NNC(=S)NC1CC2CCC1C2)NC1CC2C=CC1C2 (stereo not given) | -3.28% (inactive)
22 | CN(C)c1cc(-c2ccc(F)cc2)oc(=O)c1Cl | -15.5% (inactive)
23 | COCCn1c(=NC(=O)c2ccccc2[N+](=O)[O-])sc2cc(S(C)(=O)=O)ccc21 | -5.21% (inactive)
24 | FC(F)(F)c1nc(-c2ccccc2)ncc1-c1nnnn1-c1ccccc1 | -9.19% (inactive)
25 | O=C(Nc1ccc(N2CCOCC2)nc1)c1c(F)cccc1F | -15% (inactive)
26 | O=c1cc(CCl)nc2scc(-c3ccccc3)n12 | -0.33% (inactive)
27 | CNC(=O)c1csc(Cc2c(Cl)sc3ccc(Cl)cc23)n1 | -3.68% (inactive)
28 | CC(=O)c1ccc2c(c1)OCCOCCOc1ccc(C(C)=O)cc1OCCOCCO2 | -8.95% (inactive)
29 | CSc1nnc(SCc2nc3sc(C(=O)O)c(C)c3c(=O)[nH]2)s1 | -16.2% (inactive)
30 | CCCSc1ncccc1C(=O)O | -7.45% (inactive)
31 | COc1ccc(COCC(O)CN2CCC(C(N)=O)CC2)cc1 (stereo not given) | -1.62% (inactive)
32 | Cc1cc(Nc2ccc(N3CCOCC3)cc2)c2cccc(C)c2n1 | 5.92% (inactive)
33 | COC(=O)/C=C(\Oc1ccccc1)C1(O)CCCCC1 | -12% (inactive)
34 | COc1ccccc1CNC(=O)Cn1c(=O)oc2cc(Cl)ccc21 | -8.67% (inactive)
35 | CCOC(=O)/C=C/CN(C(=O)OC(C)(C)C)S(=O)(=O)N1CC=CC1 | 1.19% (inactive)
36 | CCc1cc2c(=O)c(-c3nc4ccccc4n3C)c(CCCC(=O)O)oc2cc1OC(=O)C(C)(C)C | 32.3% (active)
37 | Cc1ccc(/C=N/NC(=S)Nc2cccc(S(=O)(=O)N(C)C)c2)o1 | -13.3% (inactive)
38 | COc1ccc(C(=O)Nc2ccc(NC(=O)C(C)C)nc2)cc1 | -20.6% (inactive)
39 | O=S(=O)(Nc1ccc(OC(F)(F)F)cc1)c1cccc2nonc12 | 7.33% (inactive)
40 | C/C(=N\NC(=O)c1nc(C)cc(C)n1)c1ccccc1 | -2.38% (inactive)

Row | SMILES | signal enhancement
41 | COc1ccccc1NC(=O)c1cc(Cl)nc2ccccc12 | -12.4% (inactive)
42 | O=S(=O)(c1ccc(NC(=S)NN=C(C2CC2)C2CC2)cc1)N1CCOCC1 | -6.04% (inactive)
43 | CN(Cc1nc(-c2cnccn2)no1)Cc1n[nH]c2c1CCCCC2 | -8.5% (inactive)
44 | Nc1ccccc1SC(C[N+](=O)[O-])c1ccccc1 (stereo not given) | -3.83% (inactive)
45 | Cc1nc(/N=C(\N)NC(=O)NC2CCCCC2)nc2ccccc12 | -4.72% (inactive)
46 | O=C1N=C(N2CCc3ccccc3C2)S/C1=C\c1ccc(O)cc1 | -10.4% (inactive)
47 | CC(=O)N1N=C(c2ccncc2)OC1(Cc1ccccc1)Cc1ccccc1 | -11.4% (inactive)
48 | N#CC1=C(N)Oc2c(ccc3cccnc23)C1c1ccncc1 (stereo not given) | -12.4% (inactive)
49 | CNC(=S)NNC(=O)c1oc2nc(-c3ccccc3)cc(-c3ccco3)c2c1N | -16.3% (inactive)
50 | Cc1cc(=O)oc2cc(OCCC[n+]3ccccc3)ccc12 | -9.35% (inactive)
51 | Cc1cc(C)cc(OCC(=O)NNC(=O)CCN2C(=O)c3ccccc3C2=O)c1 | 31.1% (active)
52 | CCOC(=O)CNC(=O)CSc1nnnn1-c1cc(C)ccc1C | 16.5% (inactive)
53 | O=C1CCCCC1C(=O)c1ccccc1 (stereo not given) | -74.7% (inactive)
54 | CCN(CC)CCn1cnc2c1c(=O)n(CCOC(=O)c1cc(OC)c(OC)c(OC)c1)c(=O)n2C | 2.01% (inactive)
55 | Clc1ccc(C[n+]2cc(-c3ccccc3)n3c2CCC3)cc1 | -18.4% (inactive)
56 | Cn1c2ccc(F)cc2c2nnc(NN)nc21 | -2.02% (inactive)
57 | COc1ccccc1OCC(=O)O/N=C(\N)c1ccccn1 | -10.7% (inactive)
58 | COc1cc(OC)c2ccc(=O)oc2c1C(CCN1CCN(c2ccccc2)CC1)c1ccc2c(c1)OCO2 (stereo not given) | 6.23% (inactive)
59 | Cc1cc(C)cc(OCC(=O)NNC(=O)c2cc3ccccc3oc2=O)c1 | 1.34% (inactive)
60 | CCNC(=O)CCc1nc(-c2ccc(C)cc2)no1 | 8.03% (inactive)

— PubChem BioAssay AID1230 (PCMD, 2008)
